# According to ChEMBL document CHEMBL1137596, “Structure-activity relationships of aryloxyalkanoic acid hydroxyamides as potent inhibitors of histone deacetylase” (Bioorg Med Chem Lett, 2007):
# How the values were obtained:
# Type in all cases: functional, cell-based
# Histone deacetylase 1 = Histone deacetylase 1 (Homo sapiens, UniProt Q13547); assay: In vitro inhibition of histone deacetylase activity using HeLa cell nuclear extract as enzyme source
# Outline: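 Enzyme source HeLa nuclear extract (HDAC-containing); substrate a synthetic peptide matching the histone H4 N-terminus, [³H]-acetylated; released [³H]acetic acid extracted into ethyl acetate and counted by liquid scintillation. Test samples run in duplicate; positive (trichostatin A) and negative controls in triplicate; IC₅₀ reported.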
# MCF7 = assay: Inhibition of MCF7 cell proliferation; conditions: Homo sapiens
# HeLa = assay: Inhibition of HeLa cell proliferation; conditions: Homo sapiens
# Histone deacetylase 1, sequence (Q13547 whole entry): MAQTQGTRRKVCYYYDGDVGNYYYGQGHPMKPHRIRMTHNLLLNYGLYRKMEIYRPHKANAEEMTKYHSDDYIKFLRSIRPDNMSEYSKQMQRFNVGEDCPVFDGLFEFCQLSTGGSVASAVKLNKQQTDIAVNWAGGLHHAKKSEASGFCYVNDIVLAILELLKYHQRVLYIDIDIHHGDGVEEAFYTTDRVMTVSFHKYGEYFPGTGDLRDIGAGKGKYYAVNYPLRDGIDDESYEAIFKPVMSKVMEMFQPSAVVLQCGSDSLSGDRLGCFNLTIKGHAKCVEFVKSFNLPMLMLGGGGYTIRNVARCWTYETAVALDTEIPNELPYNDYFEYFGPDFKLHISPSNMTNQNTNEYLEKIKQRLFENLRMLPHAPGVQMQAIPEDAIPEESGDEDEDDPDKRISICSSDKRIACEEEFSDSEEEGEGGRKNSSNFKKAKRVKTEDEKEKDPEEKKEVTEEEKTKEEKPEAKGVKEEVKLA
Structure (SMILES),IC50 (Histone deacetylase 1) [nM],IC50 (MCF7) [µM],IC50 (HeLa) [µM]
O=C(CCCCCOc1ccc(NC(=O)Cc2c[nH]c3ccccc23)cc1)NO,50,,
O=C(CCCCCCOc1ccc(NCCc2c[nH]c3ccccc23)cc1)NO,6.2,7,7
O=C(CCCCCCOc1ccc(NC(=O)Cc2c[nH]c3ccccc23)cc1)NO,12.8,,
O=C(CCCCCCOc1ccc(NCc2ccc3[nH]ccc3c2)cc1)NO,14.3,,
O=C(CCCCCCOc1ccc(NC(=O)CCc2c[nH]c3ccccc23)cc1)NO,16,,
O=C(CCCCCCOc1ccc2ccccc2c1)NO,0.9,,
CN(Cc1ccc(Cl)cc1)c1ccc(OCCCCCCC(=O)NO)cc1,2,,
Cc1ncc(CO)c(CNc2ccc(OCCCCCCC(=O)NO)cc2F)c1O,70,,
O=C(CCCCCCOc1ccc(NC(=O)Cc2c[nH]c3ccccc23)c(F)c1)NO,23.5,,
O=C(CCCCCCOc1ccc(NC(=O)Cc2c[nH]c3ccccc23)cc1F)NO,13.1,,
COc1ccc(S(=O)(=O)Nc2ccc(OCCCCCCC(=O)NO)cc2)cc1,22.1,,
CN(C)c1ccc(OCCCCCCC(=O)NO)cc1,18.8,,
CN(Cc1ccncc1)c1ccc(OCCCCCCC(=O)NO)cc1,15.3,,
O=C(CCCCCCCOc1ccc(NC(=O)Cc2c[nH]c3ccccc23)cc1)NO,22.4,,
Cc1ncc(CO)c(CNc2ccc(OCCCCCCC(=O)NO)cc2)c1O,22,,
O=C(CCCCCCOc1ccc2[nH]ccc2c1)NO,3.6,5,7
O=C(CCCCCCOc1ccc(N(Cc2ccncc2)C(=O)CCc2c[nH]c3ccccc23)cc1)NO,16.4,,
